From ChEMBL document CHEMBL1151458, “Comparative analysis of the bactericidal activities of amphibian peptide analogues against multidrug-resistant nosocomial bacterial strains” (2008) come the findings set out here.

For experiment [1], the system named is Enterococcus faecium. The experiment is described as follows: Antimicrobial activity against Enterococcus faecium isolate 3 with AMP-CIP-CTX-ERY-GEN-LVX-SXT-TEC-VAN resistance phenotype at twofold the bactericidal concentration within 30 mins. The class given is functional, organism-based. In a few lines:
(§1)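 Time-kill in 10 mM sodium phosphate buffer, pH 7.4: 1 × 10^7 CFU/ml mid-log clinical isolate (10 μl) exposed at 37°C to peptide at the 1.5-h bactericidal concentration or twofold that, in 100 μl. Samples taken from 2 min onward, plated on tryptone soy agar, CFU counted after 24 h at 37°C. Killing taken as ≥3 log10 CFU/ml drop.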

Experiment [2] concerns Staphylococcus aureus. The experiment is described as follows: Bactericidal activity against Staphylococcus aureus isolate 3 with AMC-AMP-CIP-ERY-GEN-LVX-OXA resistance phenotype assessed as concentration required for >= 3 log10 CFU/ml reduction in viable bacteria in sodium phosphate buffer at pH 7.4 after 1.5 hrs by liquid microdilution assay. The format is functional. In a few lines:
(§2)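 Clinical multidrug-resistant isolates grown to mid-log in tryptone soy broth and stored frozen. Exponential cells resuspended in 10 mM sodium phosphate buffer, pH 7.4, at 1 × 10^7 CFU/ml; 10 μl incubated with graded peptide concentrations in 100 μl at 37°C for 1.5 h. Plated on tryptone soy agar, CFU read after 24 h at 37°C. Peptide stocks in 20% ethanol.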

The test system of experiment [3] is Acinetobacter baumannii. The experiment can be described thus: Bactericidal activity against Acinetobacter baumannii isolate 2 with AMP-CFZ-CIP-LVX-PIP-SXT resistance phenotype assessed as concentration required for >= 3 log10 CFU/ml reduction in viable bacteria in sodium phosphate buffer at pH 7.4 after 1.5 hrs by liquid microdilution assay. The format is functional. In a few lines: as §2

For experiment [4], the system named is Acinetobacter baumannii. The experiment is described as follows: Bactericidal activity against Acinetobacter baumannii isolate 1 with AMP-AMC-CFZ-CIP-IPM-LVX-PIP-SXT-TET resistance phenotype assessed as concentration required for >= 3 log10 CFU/ml reduction in viable bacteria in sodium phosphate buffer at pH 7.4 after 1.5 hrs by liquid microdilution assay. The format is functional. In a few lines:
as §2

Experiment [5] concerns Enterococcus faecium. The experiment is described as follows: Bactericidal activity against Enterococcus faecium isolate 5 with AMP-AMC-CIP-CLI-ERY-GEN-KAN-LVX-SXT-TEC-VAN resistance phenotype assessed as concentration required for >= 3 log10 CFU/ml reduction in viable bacteria in sodium phosphate buffer at pH 7.4 after 1.5 hrs by liquid microdilution assay. The format is functional. The procedure, abridged: as §2
For orientation: Broth dilution looks for growth in wells or tubes with falling amounts of substance.

Experiment [6] deals with Enterococcus faecium. The experiment can be described thus: Bactericidal activity against Enterococcus faecium isolate 3 with AMP-CIP-CTX-ERY-GEN-LVX-SXT-TEC-VAN resistance phenotype assessed as concentration required for >= 3 log10 CFU/ml reduction in viable bacteria in 20% heat-inactivated human serum after 1.5 hrs by liquid microdilution assay. The format is functional. In a few lines:
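The buffer microdilution kill assay (1 × 10^7 CFU/ml mid-log cells, 10 μl in 100 μl, 37°C, 1.5 h, CFU on tryptone soy agar after 24 h) with serum added to 20% or 40% final. Serum was pooled from five healthy donors, clotted at room temperature, spun at 300 × g and heat-inactivated at 56°C for 30 min.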

In experiment [7] the test system is Pseudomonas aeruginosa. The experiment is described as follows: Bactericidal activity against Pseudomonas aeruginosa isolate 1 with AMP-CFZ-CIP-CTX-CXM-GEN-LVX-SXT-TET resistance phenotype assessed as concentration required for >= 3 log10 CFU/ml reduction in viable bacteria in sodium phosphate buffer at pH 7.4 after 1.5 hrs by liquid microdilution assay. The class given is functional. In a few lines: as §2

Experiment [8] relates to Acinetobacter baumannii. The experiment can be described thus: Antimicrobial activity against Acinetobacter baumannii isolate 3 with AMP-AMC-CFZ-CIP-IPM-SXT-TET-TOB resistance phenotype assessed as time to kill at bactericidal concentration. The format is functional. The procedure, abridged: as §1
The subject of experiment [9] is Acinetobacter baumannii. The experiment is described as follows: Bactericidal activity against Acinetobacter baumannii isolate 3 with AMP-AMC-CFZ-CIP-IPM-SXT-TET-TOB resistance phenotype assessed as concentration required for >= 3 log10 CFU/ml reduction in viable bacteria in sodium phosphate buffer at pH 7.4 after 1.5 hrs by liquid microdilution assay. The class given is functional. The procedure, abridged: as §2

The subject of experiment [10] is Staphylococcus aureus. The experiment is described as follows: Bactericidal activity against Staphylococcus aureus isolate 2 with AMC-AMP-CIP-ERY-GEN-LVX-OXA-RIF-TET resistance phenotype assessed as concentration required for >= 3 log10 CFU/ml reduction in viable bacteria in sodium phosphate buffer at pH 7.4 after 1.5 hrs by liquid microdilution assay. The format is functional. In a few lines:
as §2

Activity calls are given as the source filed them. No cut-off for these calls is given here.

For the substance H-GIFSKLAGKKLKNLLISG-NH2, the outcome in [1] was inactive. Also, the Activity was found to be 8 µM in experiment [2]; 0.5 µM in experiment [3]; 0.5 µM in [4]; 2 µM in experiment [5]; 32 µM in [6]; 1 µM in experiment [7]. For the same substance, the Activity worked out at 1 µM in experiment [9] and 16 µM in experiment [10]. In addition, in [8], the Time stood at 2 min.
